Jurkat NFkB inh – inhibitors of induced NF-kB luciferase reporter, primary screen, TCR NF-kB activation inhibitor project, cell-based, luminescence, uHTS; Jurkat, PMA/ionomycin-induced NF-kB luciferase reporter; inhibition, % at 4 µM; hit rate 0.53% among 330,000; in the data active = inhibition above about 50%
GalR3 antagonist – GalR3 antagonists in HEK293 cells, primary screen, cell-based, fluorescence readout. HEK293 GalR3-CNG cAMP membrane potential fluorescence; galR3 body fused to GalR1 C-terminus. inhibition, % at 3 µM. hit rate 0.44% among 360,000. AID 651719, 2012;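 active = inhibition above the screen-wide average plus 3 SD, cut at about 13% in these data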;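 note: forskolin and galanin both at EC90 stimulate the cells; cAMP rise reported by CNG channel membrane potential dye signal; 0% = forskolin plus galanin with DMSO and 100% = forskolin alone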
Target sequence (O60755 1-299 limits assumed): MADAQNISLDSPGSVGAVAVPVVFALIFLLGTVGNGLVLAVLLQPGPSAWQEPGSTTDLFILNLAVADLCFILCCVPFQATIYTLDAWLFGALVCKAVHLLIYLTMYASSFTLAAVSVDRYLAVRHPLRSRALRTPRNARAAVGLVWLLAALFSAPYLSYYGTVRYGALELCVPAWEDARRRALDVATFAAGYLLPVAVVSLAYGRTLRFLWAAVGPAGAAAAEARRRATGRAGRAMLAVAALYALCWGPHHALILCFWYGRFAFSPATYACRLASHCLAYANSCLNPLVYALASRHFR
NR2E3 ag-1 – inhibitors of NR2E3-RetCOR corepressor binding, primary screen, NR2E3 agonist project, biochemical, TR-FRET, GST-NR2E3, biotin-RetCOR | Photoreceptor-specific nuclear receptor (Homo sapiens), Q9Y5X4 | hit rate 0.12% among 320,000 | inhibition of corepressor binding, % at 4.78 µM | 1536-well | AID 2300, 2010;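 active = percent inhibition above the cutoff of mean plus 3 SD of all tested compounds, set per screening campaign, cut at about 20% in these data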;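 note: 0% = DMSO wells and 100% = biotin wells as full block of FRET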
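Assay system: NR2E3–RetCOR corepressor complex. Quantity: 1.35 nM GST-NR2E3. Buffer or medium: pH 7.5 Tris-based buffer. Reagent: biotinylated RetCOR corepressor at 7 nM final. Schedule: 5 h at 4 °C. Detection: TR-FRET, emission read at 617 and 671 nm. Replicates: one well per compound, singlicate testing.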
GASC-1 inh – inhibitors of GASC-1 histone demethylase, primary screen, biochemical, fluorescence, DELFIA europium; inhibition, % at 2.35 µM; hit rate 0.069% among 330,000; GST-JMJD2C(1-420) H3K9me3 demethylation;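 active = more than half of a compound's replicate wells show inhibition beyond 50%, single wells judged on their own value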;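 note: signal counts dimethyl H3K9 product captured on neutravidin plate; 0% = median of DMSO wells and 100% = 0.3 times that DMSO median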
Target sequence (Q9H3R0 1-420 limits assumed): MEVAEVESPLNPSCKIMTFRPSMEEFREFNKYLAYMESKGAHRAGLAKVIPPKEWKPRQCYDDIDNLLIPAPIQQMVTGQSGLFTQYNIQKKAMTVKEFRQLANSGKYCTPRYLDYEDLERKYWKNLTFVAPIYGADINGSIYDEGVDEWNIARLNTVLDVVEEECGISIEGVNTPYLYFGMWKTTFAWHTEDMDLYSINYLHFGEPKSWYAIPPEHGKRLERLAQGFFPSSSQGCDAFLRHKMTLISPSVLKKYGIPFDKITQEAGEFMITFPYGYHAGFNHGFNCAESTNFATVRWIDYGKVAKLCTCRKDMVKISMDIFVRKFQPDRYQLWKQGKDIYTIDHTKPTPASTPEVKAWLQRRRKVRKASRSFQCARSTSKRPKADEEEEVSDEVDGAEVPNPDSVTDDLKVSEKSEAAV
697 NFkB inh – inhibitors of PMA/ionomycin-induced NF-kB reporter, 697 cells, primary screen, B-cell NF-kB inhibitor project, cell-based, luminescence, uHTS; 697 B-cell NF-kB luciferase reporter, 16 h; inhibition, % at 4 µM; hit rate 0.33% among 330,000; in the data active = inhibition above about 35%
NR2E3 ag-2 – NR2E3 agonists in two-hybrid cells, primary screen, cell-based, luminescence, CHO-S, Gal4-NCOR/VP16-NR2E3; luciferase; inhibition of corepressor binding, % at 3.98 µM; hit rate 0.35% among 360,000;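 active = inhibition above the mean of all tested compounds plus 3 SD, cut at about 70% in these data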;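 note: 0% = DMSO with NR2E3 transfected cells and 100% = cells lacking NR2E3 construct; higher means lower luciferase signal from less NR2E3 corepressor binding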
Jurkat NFkB conf – PMA/ionomycin-induced NF-kB reporter inhibitors, Jurkat retest, confirmation, T-cell NF-kB inhibitor project, cell-based, luminescence, single concentration | shares compounds with Jurkat NFkB inh | Jurkat NF-kB luciferase, 16 h | inhibition, % at 4 µM | hit rate 27% among 2,700 | AID 435020, 2010;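 active = inhibition reaching about 45% at 4 µM in either replicate, limit read from the data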;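 note: plate controls were PMA/ionomycin stimulated DMSO wells for no effect and unstimulated DMSO wells for full effect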
697 NFkB conf – PMA/ionomycin-induced NF-kB reporter inhibitors, 697 retest, confirmation, B-cell NF-kB inhibitor project, cell-based, luminescence, single concentration. shares compounds with 697 NFkB inh. 697 B-cell NF-kB luciferase, 16 h. inhibition, % at 4 µM. hit rate 35% among 2,000. AID 449746, 2010; in the data active = inhibition mostly above about 28%, no sharp cut-off; inactive = mostly below about 22%
NR2E3 ag conf – NR2E3 agonist confirmation in cells, cell-based, luminescence, CHO-S two-hybrid; shares compounds with NR2E3 ag-2; CHO-S mammalian two-hybrid NR2E3-NCOR, luciferase luminescence; inhibition, % at 3.98 µM; hit rate 51% among 2,300;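 active = average inhibition above a cutoff equal to the mean inhibition of all tested compounds plus one SD, cut at about 70% in these data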;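 note: 0% = DMSO in NR2E3 cells and 100% = DMSO in cells lacking NR2E3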
VP16 counter – GAL4-VP16 reporter modulators, confirmation, counter-screen for NR2E3 agonist project, cell-based, luminescence, CHO-S, high throughput | shares compounds with NR2E3 ag-2 | AID 624379, 2012 | hit rate 29% among 2,300 | CHO-S GAL4-VP16 luciferase reporter | inhibition, % at 3.98 µM;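 active = mean inhibition above a cutoff equal to the average over all tested compounds plus one standard deviation, cut at about 70% in these data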;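 note: luciferase from a UAS reporter driven by GAL4-VP16 transactivation; 0% = DMSO with VP16-transfected cells and 100% = DMSO with cells lacking VP16; higher means less reporter light so more repression of VP16 activity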
GalR3 conf – GalR3 antagonist hit confirmation, cell-based, fluorescence, triplicate; HEK293 GalR3 CNG cAMP biosensor, membrane potential fluorescence; galR3 fused to GalR1 carboxy tail; challenged with forskolin and galanin at EC90; inhibition, % at 3 µM; AID 652245, 2013; shares compounds with GalR3 antagonist; hit rate 59% among 1,600;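 active = inhibition above the primary screen's cutoff, the mean inhibition of all screened compounds plus 3 SD, cut at about 13% in these data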;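 note: 0% = forskolin plus galanin and 100% = forskolin alone with DMSO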
HEK-CNG parental – nonspecific cAMP agonists in parental HEK-CNG cells, counter-screen for GalR3 antagonist project, cell-based, fluorescence, high throughput. shares compounds with GalR3 antagonist. HEK293-CNG parental cells, cAMP membrane potential fluorescence; normalised: DMSO wells 0%, forskolin wells 100%. activation, % at 3 µM. hit rate 10% among 1,600. AID 652268, 2013; in the data active = activation above about 1.3%
Active calls of the source: *; i = inactive; x = no result shown. A selection: hits, their analogues and other compounds. The true share with any hit is near 1.5%.

SMILES	Jurkat NFkB inh	GalR3 antagonist	NR2E3 ag-1	GASC-1 inh	697 NFkB inh	NR2E3 ag-2	Jurkat NFkB conf	NR2E3 ag conf	VP16 counter	GalR3 conf	HEK-CNG parental	others
COC(=O)[C@]12C[C@H](CC(=O)N3CCN(C(=O)c4ccco4)CC3)C(=O)N(Cc3ccccc3)C1=C[C@H](C(C)C)O[C@@H]2C1CC1	x	-6.0	x	x	x	x	x	x	x	x	x
CC(=O)N1c2ccc(S(=O)(=O)N3CCC(C(=O)Nc4cccc(C)n4)CC3)cc2CC1C (stereo not drawn)	53.8*	51.4*	-3.8	1.9	-7.2	49.7	50.4*	17.9	5.5	93.7*	-0.5
COc1ccc(S(=O)(=O)N2CCOCC2)cc1C(=O)N(C)CCOc1ccc(Cl)cc1	3.0	-4.3	2.0	x	6.3	9.4	x	x	x	x	x
O=C(O)c1ccc(Nc2cnc3ccccc3n2)cc1	-5.4	-3.9	0.2	-1.8	-89.6	-33.9	x	x	x	x	x
O=C(COc1ccc2ccccc2c1Br)Nc1ccncc1	55.9*	61.5*	3.3	-0.4	0.3	-18.1	31.6	x	x	60.0*	-0.2
Cc1cc2cc(CNC(=S)NCc3ccccc3)ccc2n1C	22.5	-6.7	-0.2	7.6	-20.2	11.8	x	x	x	x	x
O=C(CSc1nnc(Cn2nnc3ccccc32)o1)N(Cc1ccc(F)cc1)c1ccccc1	56.8*	92.5*	-2.6	17.2	19.8	78.6*	60.8*	88.4*	73.7*	114.2*	0.1
Cc1cc(C(=O)NC2CCCc3c2cnn3-c2cccc(C)c2C)n(C)n1 (stereo not drawn)	71.8*	100.4*	-1.5	2.3	76.8*	109.7*	78.1*	98.0*	90.8*	105.1*	-0.7	697 NFkB conf=95.6*
COc1ccc(Br)cc1/C(C)=N/NC1=NCCN1	67.0*	85.4*	0.1	6.4	-29.4	13.2	33.7	x	x	32.4*	2.1*
CCN(C(=O)c1ccc(C(C)(C)C)cc1)c1nnc(Cn2nnc3ccccc32)s1	57.0*	102.2*	1.0	-32.1	96.1*	89.0*	69.0*	92.4*	77.3*	107.2*	0.1	697 NFkB conf=90.8*
CN(Cc1cn(Cc2cccc(Cl)c2)nn1)C1CN(Cc2cn(Cc3cccc(Cl)c3)nn2)S(=O)(=O)C1 (stereo not drawn)	x	-0.5	x	x	x	2.3	x	x	x	x	x
COc1ccc(C(=O)O)cc1S(=O)(=O)Nc1ccc(N2CCCCC2)cc1	-14.5	-0.1	x	18.0	-5.7	-16.4	x	x	x	x	x
CCOC(=O)CC1CCCCN1C(=O)c1cc(COc2cccc3cnccc23)on1 (stereo not drawn)	50.2*	103.6*	-1.8	0.4	-34.7	100.9*	71.8*	91.5*	88.5*	110.6*	-0.5
CN1C(=O)[C@@]2(C3=C(CCCC3=O)OC3=C2C(=O)OC2(CCCCC2)C3)c2ccccc21	x	2.1	x	x	x	x	x	x	x	x	x
CNc1nc(Nc2ccc(C)cc2C)c2sccc2n1	x	-4.5	x	x	x	48.8	x	42.8	35.5	x	x
CCOC(=O)COc1cccc2c(=O)n(CC(=O)NCc3ccc(F)cc3)ccc12	72.0*	14.8*	0.5	1.3	-14.4	-6.9	53.1*	x	x	22.4*	1.1
CN(Cc1ccccc1)C1=CC(=[N+]2CCCC2)CC(C)(C)C1	61.9*	58.9*	-0.4	-2.2	19.3	-11.4	59.1*	x	x	65.3*	2.3*
O=C(Nc1ccn(Cc2ccccc2F)n1)c1ccc(COc2ccc(Br)cc2)cc1	52.8*	97.1*	-0.9	0.8	-30.1	-73.2	52.2*	x	x	106.5*	-0.3
O=C(COC(=O)c1cc([N+](=O)[O-])ccc1N1CCOCC1)c1ccc(Br)cc1	13.0	-2.6	4.1	0.8	-16.0	-15.8	x	x	x	x	x
Nc1c(-c2ccccc2)cnc2c(-c3ccccc3)cnn12	-231.4	-8.9	0.1	27.2	i	-106.4	-190.3	x	x	x	x	697 NFkB conf=i
CCOC(=O)C(=CNc1ccc(C#N)cc1)C(=O)OCC	-10.0	-8.4	-0.9	-27.6	-0.8	14.6	x	x	x	x	x
O=C1NCCN1c1ccccc1	x	-4.8	x	x	x	4.2	x	x	x	x	x
Cn1nccc1C(=O)NC1CCCc2c1cnn2-c1ccc(C(C)(C)C)cc1 (stereo not drawn)	65.7*	108.9*	-0.4	3.0	44.4*	106.0*	71.1*	95.1*	83.6*	122.4*	-0.2	697 NFkB conf=103.5*
COc1ccc(CCNc2ncnc3sc(C)cc23)cc1OC	60.9*	85.7*	x	-3.2	68.3*	87.9*	73.4*	99.2*	91.8*	109.8*	-0.3	697 NFkB conf=83.2*
CCN(Cc1ccccc1)c1ccc(/C=C(\C#N)c2ccccn2)cc1	-165.4	-0.1	0.9	12.3	-270.7	-99.0	-89.8	x	x	x	x	697 NFkB conf=-221.4
C(=N\Nc1nc2ccccc2s1)/c1ccco1	-159.7	1.4	2.1	0.6	-296.9	-151.4	-99.6	x	x	x	x	697 NFkB conf=-245.4
COc1ccc(OC(=O)CCc2c[nH]c3ccccc23)cc1	-2.7	-2.2	1.1	7.4	-3.0	19.6	x	x	x	x	x

Screening data (PubChem BioAssay)
